Results taken from ChEMBL document CHEMBL1134607, “Synthesis and structure-activity relationships of a new model of arylpiperazines. Study of the 5-HT(1a)/alpha(1)-adrenergic receptor affinity by classical hansch analysis, artificial neural networks, and computational simulation of ligand recognition” (J Med Chem, 2001).

Experiments:
[1] = molecular target: T1, Adrenergic receptor alpha-1 (Rattus norvegicus, UniProt P15823+P23944+P43140); test: In vitro binding affinity towards alpha-1 adrenergic receptor in rat cerebral cortex membranes; type: cell membranes, Membrane
T1 sequence (P15823 whole entry): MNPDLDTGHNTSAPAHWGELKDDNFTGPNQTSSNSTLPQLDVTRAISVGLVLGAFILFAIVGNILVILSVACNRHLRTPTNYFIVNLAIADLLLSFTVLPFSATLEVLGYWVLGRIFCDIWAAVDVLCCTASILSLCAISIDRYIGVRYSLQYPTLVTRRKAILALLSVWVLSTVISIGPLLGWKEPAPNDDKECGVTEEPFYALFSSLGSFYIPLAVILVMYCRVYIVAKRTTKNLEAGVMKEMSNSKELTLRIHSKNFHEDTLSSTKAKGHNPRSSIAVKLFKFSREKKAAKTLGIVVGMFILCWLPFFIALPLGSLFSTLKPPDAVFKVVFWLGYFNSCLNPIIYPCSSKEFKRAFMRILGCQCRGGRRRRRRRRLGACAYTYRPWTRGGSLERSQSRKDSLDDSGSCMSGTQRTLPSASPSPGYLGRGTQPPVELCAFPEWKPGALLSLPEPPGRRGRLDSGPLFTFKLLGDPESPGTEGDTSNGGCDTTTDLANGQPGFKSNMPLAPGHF
T1 sequence (P23944 whole entry): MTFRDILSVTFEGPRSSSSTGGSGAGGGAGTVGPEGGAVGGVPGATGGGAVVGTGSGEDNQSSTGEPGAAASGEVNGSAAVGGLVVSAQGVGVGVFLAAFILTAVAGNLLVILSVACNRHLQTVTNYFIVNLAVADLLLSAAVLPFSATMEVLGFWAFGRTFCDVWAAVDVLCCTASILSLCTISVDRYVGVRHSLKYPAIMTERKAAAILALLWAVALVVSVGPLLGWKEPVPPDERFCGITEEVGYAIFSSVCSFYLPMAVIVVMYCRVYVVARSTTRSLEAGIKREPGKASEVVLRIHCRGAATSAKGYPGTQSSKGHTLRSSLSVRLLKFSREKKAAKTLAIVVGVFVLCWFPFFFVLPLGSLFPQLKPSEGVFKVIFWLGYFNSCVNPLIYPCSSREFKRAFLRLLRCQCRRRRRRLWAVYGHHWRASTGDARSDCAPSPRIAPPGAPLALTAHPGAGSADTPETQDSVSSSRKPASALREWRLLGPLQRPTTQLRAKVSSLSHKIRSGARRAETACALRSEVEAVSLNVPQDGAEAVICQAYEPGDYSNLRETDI
T1 sequence (P43140 whole entry): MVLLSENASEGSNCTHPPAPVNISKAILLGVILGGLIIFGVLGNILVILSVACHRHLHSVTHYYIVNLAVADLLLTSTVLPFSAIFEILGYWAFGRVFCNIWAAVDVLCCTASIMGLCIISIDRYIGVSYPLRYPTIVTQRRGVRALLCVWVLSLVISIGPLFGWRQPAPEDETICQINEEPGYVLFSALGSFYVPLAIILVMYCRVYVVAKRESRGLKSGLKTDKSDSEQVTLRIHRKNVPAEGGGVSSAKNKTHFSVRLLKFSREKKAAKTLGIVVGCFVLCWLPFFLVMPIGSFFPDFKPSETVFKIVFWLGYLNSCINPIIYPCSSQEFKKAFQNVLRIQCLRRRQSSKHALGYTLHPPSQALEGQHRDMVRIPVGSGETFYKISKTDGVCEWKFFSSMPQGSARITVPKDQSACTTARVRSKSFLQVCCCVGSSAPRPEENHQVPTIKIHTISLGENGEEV
In short: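 Rat cerebral cortex membranes in 50 mM Tris-HCl, 10 mM MgCl2, pH 7.4. About 250 µg protein incubated 30 min at 25 °C with 0.2 nM [3H]prazosin. Nonspecific binding with 10 µM phentolamine. Triplicates, filtration, scintillation counting. Ki by Cheng-Prusoff from iteratively fitted IC50. Prescreen at 10^-6 M, dose-response curves if displacement ≥55%.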

[2] = molecular target: T2, 5-hydroxytryptamine receptor 1A (Rattus norvegicus, UniProt P19327); test: In vitro binding affinity towards 5-hydroxytryptamine 1A receptor in rat cerebral cortex membranes; type: cell membranes, Membrane
T2 sequence (P19327 whole entry): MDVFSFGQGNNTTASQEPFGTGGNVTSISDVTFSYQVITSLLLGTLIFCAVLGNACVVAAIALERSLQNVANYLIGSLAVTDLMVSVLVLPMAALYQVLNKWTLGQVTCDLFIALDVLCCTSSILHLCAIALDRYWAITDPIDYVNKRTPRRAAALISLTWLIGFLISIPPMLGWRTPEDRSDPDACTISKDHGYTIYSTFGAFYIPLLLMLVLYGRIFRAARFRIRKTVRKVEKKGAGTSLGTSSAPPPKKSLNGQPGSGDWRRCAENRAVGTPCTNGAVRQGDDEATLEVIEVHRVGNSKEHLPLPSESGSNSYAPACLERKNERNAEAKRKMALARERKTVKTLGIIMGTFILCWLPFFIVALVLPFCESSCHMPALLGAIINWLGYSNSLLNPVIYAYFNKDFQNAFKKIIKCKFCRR
In short: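 Rat cerebral cortex membranes, washed and preincubated 10 min at 37 °C. About 1 mg protein incubated 15 min at 37 °C with 0.6 nM [3H]8-OH-DPAT in 50 mM Tris-HCl pH 7.4 containing 10 nM clonidine and 30 nM prazosin. Nonspecific binding with 10 µM 5-HT. Triplicates, filtration, scintillation counting. Ki by Cheng-Prusoff from fitted IC50. Prescreen at 10^-6 M, full curves if displacement ≥55%.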

Ki [1] [nM] | Ki [2] [nM] | SMILES
2.4 | 0.6 | O=C1C2CCCCN2C(=O)N1CCCCN1CCN(c2ccccc2Oc2ccccc2)CC1 (configuration not stated)
5 | 2.2 | CCCCOc1ccccc1N1CCN(CCCCN2C(=O)C3CCCCN3C2=O)CC1 (configuration not stated)
7 | – | Cc1ccccc1N1CCN(CCCCN2C(=O)C3CCCN3C2=O)CC1 (configuration not stated)
> 1000 | – | CCS(=O)(=O)Nc1cccc(N2CCN(CCCCN3C(=O)C4CCCN4C3=O)CC2)c1 (configuration not stated)
25 | 12 | COc1ccccc1N1CCN(CCCCN2CC(=O)N3CCCC3C2=O)CC1 (configuration not stated)
30 | 15 | N#Cc1ccccc1N1CCN(CCCCN2CC(=O)N3CCCCC3C2=O)CC1 (configuration not stated)
4.9 | 4 | N#Cc1ccccc1N1CCN(CCCCN2C(=O)C3CCCN3C2=O)CC1 (configuration not stated)
16140 | 198 | CC(C)C(=O)Nc1cccc(N2CCN(CCCCN3CC(=O)N4CCCCC4C3=O)CC2)c1 (configuration not stated)
392 | 28 | CCCOC(=O)c1ccccc1N1CCN(CCCCN2CC(=O)N3CCCCC3C2=O)CC1 (configuration not stated)
393 | 1180 | Nc1cccc(N2CCN(CCCN3C(=O)C4CCCN4C3=O)CC2)c1 (configuration not stated)
4430 | 776 | CC(C)C(=O)Nc1cccc(N2CCN(CCCN3C(=O)C4CCCCN4C3=O)CC2)c1 (configuration not stated)
12 | – | CCCOC(=O)c1ccccc1N1CCN(CCCN2CC(=O)N3CCCC3C2=O)CC1 (configuration not stated)
5425 | 193 | CC(C)C(=O)Nc1cccc(N2CCN(CCCCN3C(=O)C4CCCN4C3=O)CC2)c1.Cl (configuration not stated)
72 | 5.5 | O=C1C2CCCN2C(=O)CN1CCCCN1CCN(c2cccc(C(F)(F)F)c2)CC1 (configuration not stated)
27 | 32 | Cc1ccccc1N1CCN(CCCCN2CC(=O)N3CCCCC3C2=O)CC1 (configuration not stated)
6.2 | 3.4 | O=C1C2CCCCN2C(=O)N1CCCCN1CCN(c2ccccc2Br)CC1 (configuration not stated)
8.2 | 65 | N#Cc1ccccc1N1CCN(CCCN2C(=O)C3CCCCN3C2=O)CC1 (configuration not stated)
231 | 68 | Nc1cccc(N2CCN(CCCCN3C(=O)C4CCCCN4C3=O)CC2)c1 (configuration not stated)

Ki [1] [nM] | Ki [2] [nM] | SMILES
17 | 48 | Cc1ccccc1N1CCN(CCCN2CC(=O)N3CCCC3C2=O)CC1 (configuration not stated)
25 | 34 | O=C1C2CCCN2C(=O)N1CCCN1CCN(c2cccc(Br)c2)CC1 (configuration not stated)
1354 | 1230 | CCCNC(=O)c1ccccc1N1CCN(CCCCN2CC(=O)N3CCCC3C2=O)CC1 (configuration not stated)
13 | 92 | CCCCOc1ccccc1N1CCN(CCCN2CC(=O)N3CCCCC3C2=O)CC1 (configuration not stated)
13 | 46 | CCCOC(=O)c1ccccc1N1CCN(CCCN2C(=O)C3CCCCN3C2=O)CC1 (configuration not stated)
5.7 | 220 | Cc1ccccc1N1CCN(CCCN2C(=O)C3CCCCN3C2=O)CC1 (configuration not stated)
17 | 27 | N#Cc1ccccc1N1CCN(CCCN2CC(=O)N3CCCC3C2=O)CC1 (configuration not stated)
29 | 143 | COc1ccccc1N1CCN(CCCN2CC(=O)N3CCCCC3C2=O)CC1 (configuration not stated)
6.4 | 15 | CCCCOc1ccccc1N1CCN(CCCN2C(=O)C3CCCN3C2=O)CC1 (configuration not stated)
339 | 179 | O=C1C2CCCCN2C(=O)CN1CCCN1CCN(c2cccc(C(F)(F)F)c2)CC1 (configuration not stated)
10.5 | 8.7 | CCCCOc1ccccc1N1CCN(CCCCN2CC(=O)N3CCCC3C2=O)CC1 (configuration not stated)
5.9 | 5.4 | O=C1C2CCCCN2C(=O)N1CCCCN1CCN(c2cccc(Br)c2)CC1 (configuration not stated)
608 | 808 | CCCNC(=O)c1ccccc1N1CCN(CCCN2C(=O)C3CCCN3C2=O)CC1 (configuration not stated)
1440 | 266 | CC(C)C(=O)Nc1cccc(N2CCN(CCCN3CC(=O)N4CCCC4C3=O)CC2)c1 (configuration not stated)
521 | 378 | CCCNC(=O)c1ccccc1N1CCN(CCCCN2C(=O)C3CCCCN3C2=O)CC1 (configuration not stated)
811 | 4610 | CCCNC(=O)c1ccccc1N1CCN(CCCN2CC(=O)N3CCCCC3C2=O)CC1 (configuration not stated)
41 | 4.8 | CCCOC(=O)c1ccccc1N1CCN(CCCCN2C(=O)C3CCCN3C2=O)CC1 (configuration not stated)
